This passage reports inhibition, Activity and Activity_index results from ChEMBL document CHEMBL4014309, “Development of an Acrylate Derivative Targeting the NLRP3 Inflammasome for the Treatment of Inflammatory Bowel Disease” (J Med Chem, 2017).

Active and inactive are the calls of the source. The calls are words filed in the database; no cut-off is given here.

The target in data set [1] is NACHT, LRR and PYD domains-containing protein 3 (Mus musculus) (UniProt Q8R4B8). The experiment in a line: Inhibition of NLRP3 inflammasome in LPS-primed C57BL/6 mouse bone marrow derived macrophages assessed as reduction in nigericin-induced IL-1beta production at 10 to 250 nM preincubated for 1 hr followed by stimulation with nigericin measured after 30 mins by ELISA. In a few lines:
(§1)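 Bone marrow macrophages from C57BL/6 mice, differentiated with 20% L-cell medium, primed with LPS (1 µg/mL, 3 h). Test agent or vehicle was added for 1 h, then ATP (5 mM, 30 min) or nigericin (10 µM, 30 min). IL-1β in the medium was measured by ELISA. LDH in the medium was measured colorimetrically as % of total cellular LDH.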
In general terms: An ELISA detects its analyte on a solid surface through an enzyme-linked reagent.

The test system of data set [2] is Rattus norvegicus. Description: Toxicity in Sprague-Dawley rat assessed as body weight loss at 1 mg/kg/day, ig. Format: organism-based. The following applies: in vivo, po. In a few lines: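 Rats received intrarectal DNBS (15 mg in 0.25 mL 50% ethanol) or none. Dosing was intragastric for 6 days from induction: compound 12.5–50 mg/kg/day in 0.2 mL olive oil, or dexamethasone 1 mg/kg/day in 0.2 mL 1% methylcellulose. Body weight change was recorded at end; n = 10, mean ± SEM.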

Data set [3] concerns Rattus norvegicus. The experiment in a line: Antiinflammatory activity in DNBS-induced Sprague-Dawley rat colitis model assessed as reduction in DNBS-induced spleen weight increase by measuring increase in spleen weight at 1 mg/kg/day, ig administered as methylcellulose suspension for 6 days simulatneously with 6 days of DNBS-challenge measured daily during compound dosing (reference value: 39.3%). Format: functional. Further details: scale not given: the % may be the effect or the level left. The method in brief: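 Spleen weight was used as an index of systemic inflammation. Rats had intrarectal DNBS (15 mg/0.25 mL 50% ethanol) and 6 days of intragastric dosing: 1 mg/kg/day in 1% methylcellulose, or 12.5–50 mg/kg/day in 0.2 mL olive oil. The spleen was weighed at sacrifice and expressed as percent increase versus control, n = 10.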

Data set [4] has as its target NACHT, LRR and PYD domains-containing protein 3 (Mus musculus) (UniProt Q8R4B8). Description: Inhibition of NLRP3 inflammasome in LPS-primed C57BL/6 mouse bone marrow derived macrophages assessed as reduction in nigericin-induced pyroptosis at 100 to 250 nM preincubated for 1 hr followed by […] measured after 30 mins by LDH release assay. The method in brief: as §1

Data set [5] relates to Rattus norvegicus. The experiment in a line: Antiinflammatory activity in DNBS-induced Sprague-Dawley rat colitis model assessed as DNBS-induced macroscopic damage score at 1 mg/kg/day, ig for 6 days simulatneously with 6 days of DNBS-challenge (reference value: 8.6 +/- 0.6). The class given is functional. The method in brief:
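After intrarectal DNBS (15 mg/0.25 mL 50% ethanol), dosing was intragastric for 6 days (0.2 mL olive oil; 1 mg/kg/day dose in 1% methylcellulose). The whole excised colon was scored for macroscopic damage on a 0–6 point scale by two blinded observers. Values are mean ± SEM, n = 10.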

Data set [6] addresses NACHT, LRR and PYD domains-containing protein 3 (Mus musculus) (UniProt Q8R4B8). Description: Inhibition of NLRP3 inflammasome in LPS-primed C57BL/6 mouse bone marrow derived macrophages assessed as reduction in ATP-induced pyroptosis at 100 to 250 nM preincubated for 1 hr followed by stimulation with ATP measured after 30 mins by LDH release assay. The method in brief:
as §1
A general note: Release of lactate dehydrogenase indicates damage to the cell membrane.

In data set [7] the test system is Rattus norvegicus. Description: Anti-inflammatory activity in DNBS-induced Sprague-Dawley rat colitis model assessed as DNBS-induced IL-1beta levels in colon at 1 mg/kg/day, ig for 6 days simulatneously with 6 days of DNBS-challenge by ELISA (reference value: 22.3 +/- 2.9 ng/mg). Format: functional.
The target of data set [8] is NACHT, LRR and PYD domains-containing protein 3 (Mus musculus) (UniProt Q8R4B8). The experiment in a line: Inhibition of NLRP3 inflammasome in LPS-primed C57BL/6 mouse bone marrow derived macrophages assessed as reduction in ATP-induced IL-1beta production at 10 to 250 nM preincubated for 1 hr followed by stimulation with ATP measured after 30 mins by ELISA. The method in brief:
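C57BL/6 bone marrow macrophages, differentiated with 20% L-cell medium, were primed with LPS (1 µg/mL, 3 h). They were then exposed to compound or vehicle for 1 h and stimulated with ATP (5 mM, 30 min). IL-1β released into the medium was measured by ELISA.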

Data set [9] concerns Rattus norvegicus. The experiment in a line: Anti-inflammatory activity in DNBS-induced Sprague-Dawley rat colitis model assessed as DNBS-induced TNFalpha levels in colon at 1 mg/kg/day, ig for 6 days simulatneously with 6 days of DNBS-challenge by ELISA (reference value: 5.9 +/- 0.6 pg/mg). The class given is functional.
Data set [10] relates to Rattus norvegicus. Description: Antiinflammatory activity in DNBS-induced Sprague-Dawley rat colitis model assessed as body weight recovery at 1 mg/kg/day, ig administered as methylcellulose suspension for 6 days simulatneously with 6 days of DNBS-challenge measured daily during compound dosing. The class given is functional, organism-based. In a few lines:
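Colitis was induced with intrarectal DNBS (15 mg in 0.25 mL 50% ethanol). Intragastric treatment ran 6 days from the day of induction: 1 mg/kg/day in 1% methylcellulose, or 12.5–50 mg/kg/day in olive oil. Body weight change (g) was recorded at the end of treatment, mean ± SEM, n = 10.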

In data set [11] the test system is Rattus norvegicus. Description: Anti-inflammatory activity in DNBS-induced Sprague-Dawley rat colitis model assessed as reduction in DNBS-induced increase in MPO levels in colon at 1 mg/kg/day, ig for 6 days simulatneously with 6 days of DNBS-challenge by ELISA. Format: functional, organism-based. In a few lines:
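DNBS colitis (15 mg intrarectal in 50% ethanol) was treated by the intragastric route for 6 days from induction (1 mg/kg/day in 1% methylcellulose, or 12.5–50 mg/kg/day in olive oil). Colonic samples (30 mg) were taken adjacent and distal to the necrotic area, homogenized, and assayed for MPO by ELISA. Results are ng MPO per mg tissue, mean ± SEM, n = 10.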

NACHT, LRR and PYD domains-containing protein 3 (Mus musculus), sequence (Q8R4B8 whole entry, the tested form may be a part): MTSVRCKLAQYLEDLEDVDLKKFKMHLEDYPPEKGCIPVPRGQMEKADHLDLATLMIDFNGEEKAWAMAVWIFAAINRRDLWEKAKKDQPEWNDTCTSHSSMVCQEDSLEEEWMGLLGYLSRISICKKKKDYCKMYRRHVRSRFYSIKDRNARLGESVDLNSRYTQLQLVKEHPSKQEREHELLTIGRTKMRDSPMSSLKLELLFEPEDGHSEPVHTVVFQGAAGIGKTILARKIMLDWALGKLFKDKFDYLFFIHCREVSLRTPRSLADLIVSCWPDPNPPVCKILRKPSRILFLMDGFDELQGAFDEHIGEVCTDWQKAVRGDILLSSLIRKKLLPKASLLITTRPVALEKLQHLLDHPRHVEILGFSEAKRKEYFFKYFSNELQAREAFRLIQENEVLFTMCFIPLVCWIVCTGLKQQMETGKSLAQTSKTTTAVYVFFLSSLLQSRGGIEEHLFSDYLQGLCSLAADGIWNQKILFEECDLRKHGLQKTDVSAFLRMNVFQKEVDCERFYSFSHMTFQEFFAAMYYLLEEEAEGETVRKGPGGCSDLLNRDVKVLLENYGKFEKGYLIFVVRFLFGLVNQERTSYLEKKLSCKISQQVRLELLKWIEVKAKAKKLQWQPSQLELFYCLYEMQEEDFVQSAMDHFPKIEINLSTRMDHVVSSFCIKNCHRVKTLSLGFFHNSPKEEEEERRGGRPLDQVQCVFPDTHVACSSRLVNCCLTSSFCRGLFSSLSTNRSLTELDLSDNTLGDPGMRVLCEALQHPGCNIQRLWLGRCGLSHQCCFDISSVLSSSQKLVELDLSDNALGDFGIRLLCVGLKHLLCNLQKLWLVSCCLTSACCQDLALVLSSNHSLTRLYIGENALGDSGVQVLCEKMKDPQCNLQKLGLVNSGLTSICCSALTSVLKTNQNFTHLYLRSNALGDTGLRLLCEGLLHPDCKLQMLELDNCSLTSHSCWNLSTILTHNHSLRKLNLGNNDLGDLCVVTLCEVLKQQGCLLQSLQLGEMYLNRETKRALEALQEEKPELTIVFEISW

Take `C[C@@H]1C[C@H]2[C@@H]3CCC4=CC(=O)C=C[C@]4(C)[C@@]3(F)[C@@H](O)C[C@]2(C)[C@@]1(O)C(=O)CO` [DEXAMETHASONE]: the inhibition entry in data set [1] and in [8] was “inactive” each time. Also, the Activity result is listed as “Toxic” with Rattus norvegicus [2], 1.6% in the data set on Rattus norvegicus [3], 6.7 ng/mg with Rattus norvegicus [7] and 2.2 pg/mg in the data set on Rattus norvegicus [9]. For the same compound, the inhibition entry in data set [4] and in [6] was “Active” each time. Further, the Activity_index with Rattus norvegicus [5] was 2. Further, the result with Rattus norvegicus [10] was inactive. The outcome in the data set with Rattus norvegicus [11] was Active.
